An excerpt weighted towards active compounds, which were near 1.7% of everything screened.
Runt-SMMHC FRET – inhibitors of RUNX1 Runt–CBFb-SMMHC binding, primary screen, biochemical, FRET, Cerulean-Runt, Venus-CBFb-SMMHC, uHTS. Cerulean-Runt/Venus-CBFb-SMMHC FRET ratio 530/480, 1 h. inhibition, % at 20 µM. AID 1434, 2008. actives 0.74% (n = 220,000). Runt-related transcription factor 1 (Homo sapiens) + Core-binding factor subunit beta …;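 active means mean inhibition across duplicate retests at 20 µM reaching about 50%, limit read from the data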;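 further: 0% = DMSO wells and 100% = wells with excess untagged CBFb-SMMHC; inhibitors lower the FRET ratio by blocking Runt binding to CBFb-SMMHC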
Target sequence (Q01196 whole entry, looked up): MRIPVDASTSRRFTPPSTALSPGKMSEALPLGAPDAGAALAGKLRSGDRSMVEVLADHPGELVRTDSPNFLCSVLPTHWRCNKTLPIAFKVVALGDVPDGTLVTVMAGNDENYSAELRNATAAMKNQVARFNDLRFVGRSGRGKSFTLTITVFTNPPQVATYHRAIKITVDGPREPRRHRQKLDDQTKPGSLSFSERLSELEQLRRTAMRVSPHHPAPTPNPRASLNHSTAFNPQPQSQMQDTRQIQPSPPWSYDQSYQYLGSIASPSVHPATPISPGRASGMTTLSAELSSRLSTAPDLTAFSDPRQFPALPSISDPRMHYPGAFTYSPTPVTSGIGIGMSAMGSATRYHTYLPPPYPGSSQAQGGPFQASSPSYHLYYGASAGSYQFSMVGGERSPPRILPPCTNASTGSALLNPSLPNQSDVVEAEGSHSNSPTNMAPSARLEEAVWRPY
Target sequence (Q13951 whole entry, looked up): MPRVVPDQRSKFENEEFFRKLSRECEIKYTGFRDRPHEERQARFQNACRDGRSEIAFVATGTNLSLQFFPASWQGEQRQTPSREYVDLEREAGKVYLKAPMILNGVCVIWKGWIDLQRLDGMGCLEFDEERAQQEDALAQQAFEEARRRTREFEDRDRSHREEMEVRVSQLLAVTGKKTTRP
Hck Nef HTS – inhibitors of Nef-activated human Hck kinase, primary screen, biochemical, Z-Lyte FRET, 384-well, Hck-YEEI. actives 0.68% (n = 220,000). AID 463187, 2010. Recombinant Hck-YEEI plus Nef, Z-Lyte FRET kinase assay. inhibition, % at 20 µM;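 active means Hck-Nef kinase inhibition above about 50%, limit read from the data; inactive means inhibition below that limit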;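 further: 0% = DMSO with Hck plus Nef and 100% = Hck alone without Nef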
Runt-CBFb FRET – inhibitors of RUNX1 Runt–CBFb binding, primary screen, biochemical, FRET, Cerulean-Runt, Venus-CBFb, uHTS | Runt-related transcription factor 1 (Homo sapiens) + Core-binding factor subunit beta … | actives 0.46% (n = 220,000) | Cerulean-Runt/Venus-CBFb FRET ratio 530/480, 1 h | inhibition, % at 20 µM;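 active means inhibition over about 50% at 20 µM in the single-dose screen, limit read from the data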;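 further: 0% = DMSO wells and 100% = excess unlabeled CBFb competitor control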
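System: Cerulean-labeled Runt domain protein | Quantity: 100 nM of each labeled protein | Schedule: 1 h compound exposure, room temperature | Detection: Fluorescence energy transfer, 422 nm excitation, 530/480 nm emission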
RanGTP-Impb inh – inhibitors of RanGTP-importin-beta interaction, primary screen, biochemical, FRET, CFP-Ran, YFP-importin-beta, homogeneous; AID 2216, 2009; Ran GTPase (GTP-bound) - importin-beta complex; cell-free CFP-Ran/YFP-importin-beta FRET ratio; inhibition, % (no concentration beside the values); actives 1.1% (n = 300,000);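 active means more than half of the replicate wells show a fall in the fluorescence ratio signal beyond about 16%, limit read from the data, passing the limit was not always enough; inconclusive means exactly half of the replicate wells pass the set limit; inactive means fewer than half of replicates pass the limit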;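 further: 0% = DMSO wells and 100% = Ran loaded with GDP instead of GTP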
Numbers without * were called inactive; ? = inconclusive; . = not tested or not shown.

SMILES	Runt-SMMHC FRET	Hck Nef HTS	Runt-CBFb FRET	RanGTP-Impb inh
CCc1cc(C(=O)N(CC(C)C)c2c(N)n(Cc3ccccc3)c(=O)[nH]c2=O)sc1C	.	.	.	3.2
O=c1[nH]c(N/N=C/c2cc3c(cc2[N+](=O)[O-])OCO3)nc2ccccc12	2.5	38.1	11.9	5.9
CCOC(=O)c1c(C)[nH]c(C(=O)OC/C(O)=C(\C#N)c2nc3ccccc3[nH]2)c1C	4.2	1.2	-2.7	.
O=C(c1ccccc1)[C@@H]1[C@@H](C(=O)c2ccc(F)cc2)[C@@]2(C(=O)Nc3ccccc32)[C@H]2c3ccccc3C=CN12	-0.8	1.2	0.4	21.5*
CCc1ccc(-c2cc(C(F)(F)F)n3nc(C(=O)Nc4cnn(Cc5ccc(C)cc5)c4)cc3n2)s1	-4.4	6.3	-49.6	38.9*
CCCCCCOc1ccc(/C=c2\s/c(=C(/C#N)C(=O)NCc3ccco3)n(-c3ccccc3)c2=O)cc1	8.3	3.2	-250.0	26.9*
Nc1c(C(=O)NCc2ccc(F)cc2)c2nc3ccccc3nc2n1CCCN1CCOCC1	80.9*	48.5	12.5	87.5*
COC(=O)c1c(NC(=O)C(C)(C)C)sc2c1CCN(Cc1ccccc1)C2	.	.	.	32.4*
CC(C)n1c(=NC(=O)c2ccco2)c(C#N)cc2c(=O)n3ccccc3cc21	82.8*	25.1	5.4	107.2*
Cc1sc2ncn(CC(=O)NCCCC(=O)N3CCC(C)CC3)c(=O)c2c1C	.	.	.	0.6
COC(=O)c1c(NC(C)=O)sc2c1CCN(Cc1ccccc1)C2	.	.	.	90.6*
O=C(NNC(=S)NC(=O)c1ccccc1[N+](=O)[O-])c1ccccc1[N+](=O)[O-]	2.1	-1.4	3.0	0.6
C(=N\Nc1nc2ccccc2[nH]1)/c1ccccc1	.	18.9	.	-2.2
CCCCC(=O)Nc1cccc(NC(=O)c2ccc(Br)o2)c1	0.5	2.1	0.2	38.0*
CC1(OC(=O)C2CCCC2)C(=O)C=C2C=C(c3ccsc3)N(C(CO)CO)C=C2C1=O (centres undefined)	28.3	21.9	2.9	17.7*
COC(=O)c1c(NC(=O)CCl)sc(C(=O)N2CCOCC2)c1C	.	.	.	1.9
CCn1c2ccccc2c2nc3cc(OC)c(OC)cc3nc21	4.5	16.5	1.6	88.8*
N=c1c(S(=O)(=O)c2ccccc2)cc2c(=O)n3ccccc3nc2n1CCN1CCOCC1	.	23.8	.	.
O=C(Nc1ccc(N2CCOCC2)c(F)c1)c1cccs1	.	.	.	16.4*
O=C(Nc1cccc(-c2nc3ccccc3s2)c1)c1cc(=O)c2ccccc2o1	-4.6	52.6*	-2.0	3.0
CCCn1nc(NC(=O)C2CCCO2)c2cc3cc(C)ccc3nc21 (centres undefined)	58.7*	39.8	42.9	55.7*
Cc1ccccc1Cn1cc(NC(=O)c2cc3nc(-c4ccco4)cc(C(F)(F)F)n3n2)cn1	-86.1	3.8	-5.1	30.2*
CN1CCCC1CCNc1ccc2c(=O)c3ccccc3oc2c1 (centres undefined)	.	.	.	49.2*
Oc1ccc(Cl)cc1C1=Nc2ccccc2N=C(c2ccco2)C1	-50.6	6.6	-31.5	0.5
CCOC(=O)c1c(NC(=O)CSc2ncccn2)sc2c1CCN(Cc1ccccc1)C2	150.8*	1.0	106.2*	135.4*
SMILES	Runt-SMMHC FRET	Hck Nef HTS	Runt-CBFb FRET	RanGTP-Impb inh
CCN1CC=C2C(C#N)=C(N)C(C#N)(C#N)C(c3cc(Cl)ccc3Cl)C2C1 (centres undefined)	65.3*	10.3	72.6*	56.4*
COc1cc2cc(C(=O)N3CCN(Cc4ccc5c(c4)OCO5)CC3)c(=O)oc2cc1OC	54.7*	28.6	27.8	6.4
Cc1ccc(/C=C(\C#N)C(=O)NC(C)C)o1	1.4	5.2	-1.0	0.2
COc1cc(C2C(C#N)=C(N)Oc3cc(N(C)C)ccc32)cc2c1OCO2 (centres undefined)	13.2	4.7	-8.8	26.9*
Cc1ccc(CNC(=O)/C(C#N)=C\c2ccc(N(C)C)cc2)cc1	61.3*	2.6	12.4	71.5*
CC(=O)[C@@]1(O)C(C)CC2C3C=C(C)C4=Cc5c(cnn5-c5ccccc5)C[C@]4(C)C3C(O)C[C@@]21C (some centres undefined)	1.3	9.9	-1.0	0.9
COCCSc1ccccc1C(=O)Nc1ccc(Cl)cc1	-1.8	33.4	1.2	-0.8
CCN(CC)Cc1c(O)ccc2c(-c3ccccc3)cc(=O)oc12	-71.1	3.6	-18.0	1.1
C=CCOc1c(Br)cc(C2C3=C(CCCC3=O)N(C)C3=C2C(=O)CCC3)cc1OCC	.	53.3*	95.6*	101.4*
CC1(C)CC(=O)C2=C(C1)OC(N)=C(C#N)C2C1CC=CCC1 (centres undefined)	0.5	11.8	-3.9	2.6
CCOC(=O)c1c(N)sc2c1CCCC2	-11.2	0.3	4.7	7.7
O=S(=O)(/N=C(/c1ccccc1)N1CCOCC1)c1ccc(F)cc1	.	.	.	2.1
CCCCn1c(N)c(NCC)c(=O)[nH]c1=O	69.6*	-0.5	24.1	.
C/C=C\C=C/C(=O)Nc1cccc(C2=NOC3(C2)C[C@H](C(N)=O)N(C(=O)Cc2ccc([N+](=O)[O-])cc2)C3)c1 (some centres undefined)	-5.4	4.7	-5.5	3.6
COc1nc(-c2cccc([N+](=O)[O-])c2)nc2ccccc12	-0.4	20.8	-1.4	-2.9
O=C(/C=C/c1ccco1)N1CCN(c2ccc(F)cc2)CC1	1.1	0.5	5.3	6.0
CS(=O)(=O)N(CC(=O)N1CCN(c2ccccc2)CC1)c1ccc(Cl)c(C(F)(F)F)c1	1.6	-1.7	-1.2	4.0
O=C(NC1CCCN(Cc2ccccc2F)C1)C1CCC1 (centres undefined)	.	.	.	-0.8
CCN1CCS/C1=C/C=C/C1=[N+](CC)CCS1	120.5*	0.6	139.6*	-2.8
CCOc1cc(Br)c(Br)c(C=Nc2ccc(NC(C)=O)cc2)c1O	-20.2	62.6*	-4.6	-6.9
CCN(CC)c1ccc(/C=C(\C#N)C(=O)NCc2ccccc2)cc1	59.0*	5.1	79.2*	109.1*
CCOC(=O)COc1ccc2c(C#N)c3ccccn3c2c1	92.2*	-10.4	19.7	4.9
N#C/C(=C\c1ccc(-c2ccc(S(=O)(=O)N3CCOCC3)cc2)o1)C(=O)NC1CC1	26.3	-15.5	1.9	.
Cn1c(CCn2ccccc2=O)nc2cc(NC(=O)COc3ccccc3)ccc21	.	.	.	0.2
CCN(CC)CCCNC(=O)CCC(=O)Nc1ccc2nc(N3CCC(C)CC3)cc(C)c2c1	-13.6	87.6*	-4.8	-4.1
SMILES	Runt-SMMHC FRET	Hck Nef HTS	Runt-CBFb FRET	RanGTP-Impb inh
COc1ccc(OCC(=O)NCc2ccc(Cl)cc2)cc1	.	.	.	0.8
Cc1ccc(NC2=NC(=S)N(CC#N)C23CCCCC3)cc1	1.1	-0.1	-2.7	2.7
COc1ccc(Cn2c(-c3ccccc3C)nc3c(c(=O)c4ccccc4n3C)c2=O)cc1	.	.	.	1.8
Cc1ccc(C2C3CSCC=C3C(C#N)=C(N)C2(C#N)C#N)cc1 (centres undefined)	-23.2	-6.2	-5.2	15.8*
Cc1c2c(n3c(nc4ccccc43)c1C#N)N(CCN1CCOCC1)CC2	.	75.5*	.	111.5*
COc1ccc(-c2cc3ccc(O)cc3oc2=O)cc1OC	.	.	.	106.4*
CCC(C)Sc1ccc(-c2nc3cnccn3c2NC2CCCCC2)cc1 (centres undefined)	.	.	.	30.1*
Cc1sc2c(c1C)C(=O)/C(=C\Nc1ccncc1)S(=O)(=O)N2C	-5.6	5.8	10.0	1.4
O=C(c1ccc(CS(=O)c2cccc(Cl)c2)o1)N1CCN(c2ccccn2)CC1 (centres undefined)	.	.	.	5.1

Screening results: PubChem BioAssay, several laboratories
